Data as given in the EternaBench riboswitch data.

Test system: MS2 coat protein
Test: apparent Kd, MS2 coat protein; higher = weaker binding; RNA-MaP array; FMN 200 µM where present
How it was run: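 Apparent Kd: the median of filtered binding-curve fits from single clusters. Designs were transcribed on Illumina sequencing-chip clusters by stalled E. coli RNA polymerase and titrated with SNAP-549-labelled MS2 coat protein from 0.7 or 1.5 nM, doubling to 3 µM, in 100 mM Tris-HCl pH 7.5, 80 mM KCl, 4 mM MgCl2, BSA, DTT, yeast tRNA and Tween-20. Each series ran without and then with constant ligand, and green signal was normalised to red-channel RNA signal and control-cluster median Fmax.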

[1] = designed as: OFF switch for flavin mononucleotide, no ligand
[2] = ligand present: flavin mononucleotide, designed as: OFF switch for flavin mononucleotide
[3] = designed as: ON switch for flavin mononucleotide, no ligand
[4] = ligand present: flavin mononucleotide, designed as: ON switch for flavin mononucleotide

| Sequence | apparent Kd [1] | apparent Kd [2] | apparent Kd [3] | apparent Kd [4] |
| --- | --- | --- | --- | --- |
| AAAUAGUUAGGAUAUACAUGAGGAUCACCCAUGUAGGGUUCAGUCAUGCAGAAAAUGCGUAGAAGGAACUAUCC | 18.4 nM | 16.7 nM | – | – |
| AAAUCCAACGAAGGAUAUACAAACAUGAGGAUCACCCAUGUGUCUUUCGUGUAACUGGAAUUCGGGUAGAAGGUCGUUGACAUA | 11.8 nM | 17.6 nM | – | – |
| AAAUCCGCUGAGGAUAUCAUGACUGAGAGGUCAUGAGAAGGCGGUACAUGAGGAUCACCCAUGUCUAUGGGCAA | 492 nM | 454 nM | – | – |
| AAAUCGCAAGGAUAUCGUCAGUCUGACAUGAGGAUCACCCAUGUUAUCUUGGUAUCAGAGCGAGAAGGUGCAAAGU | 13 nM | 13.9 nM | – | – |
| AAAUGCAAUCAAGGAUAUGUAUUAAAGAUAUGAAAACAUGAGGAUCACCCAUGUAUAUGGUGGGAACAGAAGGUGAAUAAGUAA | 223 nM | 200 nM | – | – |
| AAAUUAAGAUGAGGAUAUUGACAUGAGGAUCACCCAUGUAUUUGGGAAUGUUUACUGAAUUCUUACAAGAAGGUAUACGAACUU | 206 nM | 134 nM | – | – |
| AAAUUGCUAGAGGAUAUCGGAUAGGAUCUAUUACGAGAAGGUUGGACAUGAGGAUCACCCAUGUUCUGUUGGGA | 23.8 nM | 23.5 nM | – | – |
| AAAUUGGUAGAGGAUAUCGGAUAGGAUUUACUGCGAGAAGGCUGCACAUGAGGAUCACCCAUGUUCUGUUGGGA | 123 nM | 152 nM | – | – |
| AAAUUGUCAGGAUAUCCAACUAUACGAAAUAUAUAUACACAGGAGAAGGGACAUGAGGAUCACCCAUGUUUGAA | 24.6 nM | 19.1 nM | – | – |
| AAAUUUAACGAAGGAUAUGCUGACAUGAGGAUCACCCAUGUGUGCCUUGUGUUACUGAUUAGGUUGCAGAAGGUCGUAUACAUA | 230 nM | 948 nM | – | – |
| AAAUUUGACGAAGGAUAUGGAUACAUGAGGAUCACCCAUGUUUAUUUUGUGAUUUUGUUUAAGUACCAGAAGGUCGAAUACAUA | 39 nM | 63.9 nM | – | – |
| AAAUUUUGUCAAGGAUAUGUAUAAUUGAUUUGAAAACAUGAGGAUCACCCAUGUAUAUUGUGGGAACAGAAGGUGAAUAAGUAA | 209 nM | 190 nM | – | – |
| AACAAACAUGAGGAUCACCCAUGUCAGGAUAUCCGAAAUAAAGAAACAAUAAUAAUAAGGAGAAGGGACUAAAU | 53.5 nM | 55.5 nM | – | – |
| AACAACUCUGUGAGGAUAUGCAAUUGUUGAUCAAGGCAGAAGGCACAUGAGGAUCACCCAUGUUCCUACAAGGG | 47.3 nM | 110 nM | – | – |
| AACAAUCUAUCUGAGGAUAUCAUGAAAAAAACAUGAGGAUCACCCAUGUGCAGGAAAACUGCAUAUGAGAAGGCAGAUAGAUUGC | – | – | 590 nM | 26.8 nM |
| AACAAUCUAUCUGAGGAUAUCAUGUCAAAGACAUGAGGAUCACCCAUGUACCAGGAAACUGGUUAUGAGAAGGCAGAUAGAUUGA | – | – | 1260 nM | 54.8 nM |
| AACACGAGAGGUGUUAUCUAACCACAUGAGGAUCACCCAUGUAAGGAUAUCGCGGCUAUCGGCAUCGAGAAGGUACAGGGUGCA | 44.1 nM | 93.6 nM | – | – |
| AACAGCUCGUCAGGAUAUAUUAUAUUUAUAUGGAUUAAUGUACAUGAGGAUCACCCAUGUAGUUAGUAGAAGGGACGAGCUGAA | 8.4 nM | 10.8 nM | – | – |
| AACAGUACAGGAUAUACAUGAGGAUCACCCAUGUGAGAAUUUAGCAGCGUACCACACAGUAGAAGGGUAAUGGA | 28.2 nM | 25.5 nM | – | – |

| Sequence | apparent Kd [1] | apparent Kd [2] | apparent Kd [3] | apparent Kd [4] |
| --- | --- | --- | --- | --- |
| AACAUGCUAGGAUAUACAAGACAAAUUGGGCAUCCGCAUGGACAUGAGGAUCACCCAUGUAGAAGGAGUAUAAA | 167 nM | 278 nM | – | – |
| AACCCUACUGAGGAUAUGAAACGGCUAGACGCAUCAGAAGGCAGUACAUGAGGAUCACCCAUGUACCUCCGGGC | 13.3 nM | 20.9 nM | – | – |
| AACCCUUGAGGAUAUUAAACAAAUCACAUGAGGAUCACCCAUGUGCAUACCUCGUGGCUUUGAGAAGGCAGUCGGG | 34.9 nM | 39.2 nM | – | – |
| AACCGCGACCGGCCUGGCACGCCGAGAAGGGUACGUGACCUGCUUUACAUGAGGAUCACCCAUGUACAGGAUAUCGGAUAGCCG | – | 7.28 nM | – | – |
| AACCUAAAACAGAAGGCCAAAUACAUGAGGAUCACCCAUGUCGAAUCAUGGAGGAUAUGUUAUUAAUUACUCGCAGAUGAGUGC | – | – | 70 nM | 7.49 nM |
| AACCUAUUACAGAAGGCCAGCUACAUGAGGAUCACCCAUGUCGAGUCAUGGAGGAUAUGUAGUAAUCUGCACGCGUGCGGGCAC | – | – | 49.8 nM | 6.65 nM |
| AACGUCCUAGGAUAUACGCUGGGACUCGCCAUGUGGGCCCUACAUGAGGAUCACCCAUGUAGAAGGAGGACAUG | 19.5 nM | 12.9 nM | – | – |
| AACGUGGCAAAGGAUAUCCACACGGCAAAGCCGGGAGAAGGUUGCACAUGAGGAUCACCCAUGUGAACCAAACA | 14.9 nM | 17.8 nM | – | – |
| AACUCACAUGAGGAUCACCCAUGUGAGGAUAUAUUGUUAUGGAUGUUAUUUUGUAGUGGUAGAAGGCGCGUGAU | 15.3 nM | 15.2 nM | – | – |
| AACUCGUCAGGAUAUGCGCACAGAUAAUACGCUACACAAUUGCAGAAGGGACAUGAGGAUCACCCAUGUAAAUA | 39 nM | 26.2 nM | – | – |
| AACUGACAUGAGGAUCACCCAUGUCAGGAUAUGACUUCAAAAUAAAAAUAAAAUGAUGUCAGAAGGGACAUGGA | 22.6 nM | 36.1 nM | – | – |
| AAGAAAGAAACAUAGGAUAUCAAGGAUAUAACAUGAGGAUCACCCAUGUAAAUACGAAAGUAUAAUGAGAAGGAUGGAUGAUCUUC | – | – | 86.1 nM | 122 nM |
| AAGAAGUCAGGAUAUCCAGCUCGUCACUUGCGUGAUGAGUUGGAGAAGGGACAUGAGGAUCACCCAUGUAAAGG | 202 nM | 230 nM | – | – |
| AAGAAGUGAGGAUAUGCUGCUCGUCACGAAAGUGAUGAGUAGCAGAAGGCACAUGAGGAUCACCCAUGUAAAGA | 36.9 nM | 55.4 nM | – | – |
| AAGAGCGAUUCUCCCUUCCUACAUGAGGAUCACCCAUGUACGAGAAGGCGCCGUGGAUACCACGGUGAGGAUAUCGUGCGUUAC | 4.55 nM | 5.13 nM | – | – |
| AAGAGUAGAGGAUAUAUAUGAAAAGAGUCGAAAGACUCAAAACAUGAGGAUCACCCAUGUAGAAGGCUACUCAA | 17.8 nM | 21.1 nM | – | – |
| AAGAGUGCAGGAUAUACUUGGUAGGGCGGGUGGAUGGUUUGACAUGAGGAUCACCCAUGUAGAAGGGCAGAGAG | 38.7 nM | 27.6 nM | – | – |
| AAGAUGCGGGUAGGAUAUGGAAAUUAAUAAAGACCAGAAGGACUGGUCACACAACAUGAGGAUCACCCAUGUGUGUGUUGUGAA | 11.9 nM | 10.4 nM | – | – |
| AAGGACUGAAUAAAUAACUCAAAUACAUGAGGAUCACCCAUGUAGGAUAUCGUCAGGAAUACUGACGAGAAGGACAUACAGUCC | 14 nM | 20.2 nM | – | – |

| Sequence | apparent Kd [1] | apparent Kd [2] | apparent Kd [3] | apparent Kd [4] |
| --- | --- | --- | --- | --- |
| AAGGACUGUAAUAAUGUAGAAAUACAUGAGGAUCACCCAUGUAAGGAUAUCGUCAGGAAUACUGACGAGAAGGUACAUCAGUCC | – | 25.8 nM | – | – |
| AAGGGACAUGAGGAUCACCCAUGUGAGGAUAUGCUAUGGAAAAUAAAAAAUAAACAUAGCAGAAGGCAUAAAAA | 64.9 nM | 97 nM | – | – |
| AAGGUACAUGAGGAUCACCCAUGUGGGUCGGUCGCAGGAUAUCGCCGUUGGCCCUGGCGGCGAGAAGGGUGCCGAA | – | – | 375 nM | 61.1 nM |
| AAGGUGAGAGGAUAUACAUGAGGAUCACCCAUGUGCCGGCCCUCCACAUAUGCCUUGUGUAGAAGGCUCCCGAA | 14.5 nM | 14.9 nM | – | – |
| AAGGUGUUAGGAUAUCGUAGUUUGAGGCAGACGGGAUUUUGCGAGAAGGAACAUGAGGAUCACCCAUGUAGGAU | 27.2 nM | 30.4 nM | – | – |
| AAGUAGUGAGGAUAUACAUGGAUAUACAUUCAUGUGGACCUACAUGAGGAUCACCCAUGUAGAAGGCACUACUA | 42.6 nM | 61.6 nM | – | – |
| AAGUCACAUGAGGAUCACCCAUGUCGUAAACGAUGAGGAUAUAGGAAGAAAAAAAAAAAACUAGAAGGUAUUACAA | – | – | 59.8 nM | 55.9 nM |
| AAGUCAGCAGGAUAUGCGAUGUUGGGCUAGGUAGCGUGACCACAUGAGGAUCACCCAUGUAGAAGGGCUGGCUA | 33.4 nM | 34.4 nM | – | – |
| AAGUCAGCAGGAUAUGCGAUGUUGGGCUAGGUAGCUUGACCACAUGAGGAUCACCCAUGUAGAAGGGCUGGCUA | 17.4 nM | 14 nM | – | – |
| AAGUCGAGUAAUAAAUAAGAUCUACAUGAGGAUCACCCAUGUAAGGAUAUGCAGUGGAAUACACUGCAGAAGGUACAUCUCGAC | 14 nM | 35 nM | – | – |
| AAGUCUGGACGAGGAUAUCAGUUGUAUCUAGAUUCAACAUGAGGAUCACCCAUGUUGCAAUAGGGUGAGAAGGCGUUUGGGCAA | – | – | 79.9 nM | 21.2 nM |
| AAGUUAUAUACAUGAGGAUCACCCAUGUCAAAGGGAGUAAUCAGAAGGUACUAUUCAAUAAUUAGUAAGGAUAUGAAUUUUUAG | – | – | 39.5 nM | 30.6 nM |
| AAUAAACAUGAGGAUCACCCAUGUCAGGAUAUGCGUCUAUCCUUAUACCAUAGAUACGGCAGAAGGGACUAAUA | 24.9 nM | 31 nM | – | – |
| AAUAAACAUGAGGAUCACCCAUGUGAGGAUAUGGUAUUAUUUGGACAGUUAUGAUAUACCAGAAGGCACAAAUA | 28 nM | 46.8 nM | – | – |
| AAUAAACUCACAGGAUAUAGCAUAGGUCGCGUGUACUUACAGGCGACUAUGCUAGAAGGGUGACCACAUGAGGAUCACCCAUGU | – | – | 887 nM | 188 nM |
| AAUAAACUCACAGGAUAUAGCAUCGACGUUGCGAACUUAGCGACGUCGAUGCUAGAAGGGUGAAAACAUGAGGAUCACCCAUGU | – | – | 30.9 nM | 13.4 nM |
| AAUAAGGUCACAGGAUAUACUACAUCCAAUGCGGUAGAAGGGUGACACUUACUGUGCAGACAUGAGGAUCACCCAUGUAACCAC | – | – | 53 nM | 10.4 nM |
| AAUAAUAAGGAGGAUAUCGUAUCGGAAACGAUACGAGAAGGUCUAACAUGAGGAUCACCCAUGUUCCUCAAAUA | 38.1 nM | 54.3 nM | – | – |
